From ChEMBL document CHEMBL5303300, “EUbOPEN Chemogenomics Library - Multiplex” (2023)
Where “and” joins values, the source holds several entries; their conditions need not be identical. Equal values may be shown once.

Tested on: Fibroblast
Test: Multiplex assay against human fibroblast
Type: toxicity, cell-based
Conditions: number of replicates 2
How it was run: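 Live cells carried four stains from seeding: Hoechst33342, BioTracker Green Microtubule Cytoskeleton Dye, MitoTracker Red and Annexin V Alexa Fluor 680. They were imaged on a CQ1 microscope at 37°C and 5% CO2 after compound addition. Using CellPathfinder machine-learning gating, cells were split into Hoechst high-intensity objects or normal cells, normal cells into healthy, pyknosed or fragmented nuclei, and pyknosed cells into mitotic or apoptotic; tubulin, mitochondrial-mass and membrane-permeability phenotypes are per cents of healthy-nucleus cells.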

[1] = 12 h, 1 µM, compound concentration 1 uM
[2] = 12 h, 10 µM, compound concentration 10 uM
[3] = 24 h, 1 µM, compound concentration 1 uM
[4] = 24 h, 10 µM, compound concentration 10 uM
[5] = 48 h, 1 µM, compound concentration 1 uM
[6] = 48 h, 10 µM, compound concentration 10 uM

## OC(c1ccc(-c2ccc(CN3CCN(Cc4ccncc4)CC3)cc2)c(F)c1)(C(F)(F)F)C(F)(F)F
[1]
  Population Apoptotic (%): 54% and 23%
  Population Fragmented Nuclei (%): 5% and 6%
  Population Healthy Nuclei (%): 43% and 70%
  Population Hoechst High Intensity Objects (%): 0%
  Population Membrane Permeable-Phenotype (%): 8% and 3%
  Population Mitochondria Different-Phenotype (%): 0% and 1%
  Population Mitotic Cells (%): 45% and 76%
  Population Normal (%): 100%
  Population Pyknosed Nuclei (%): 50% and 23%
  Population Tubulin-Different-Phenotype (%): 6% and 8%
  Total Cell Count: 108 and 164
[2]
  Population Apoptotic (%): 31% and 45%
  Population Fragmented Nuclei (%): 10% and 16%
  Population Healthy Nuclei (%): 70% and 63%
  Population Hoechst High Intensity Objects (%): 0%
  Population Membrane Permeable-Phenotype (%): 6% and 8%
  Population Mitochondria Different-Phenotype (%): 0% and 3%
  Population Mitotic Cells (%): 68% and 55%
  Population Normal (%): 100% and 99%
  Population Pyknosed Nuclei (%): 18% and 19%
  Population Tubulin-Different-Phenotype (%): 24% and 25%
  Total Cell Count: 156 and 204
[3]
  Population Apoptotic (%): 61% and 55%
  Population Fragmented Nuclei (%): 6% and 10%
  Population Healthy Nuclei (%): 45% and 65%
  Population Hoechst High Intensity Objects (%): 0%
  Population Membrane Permeable-Phenotype (%): 12% and 7%
  Population Mitochondria Different-Phenotype (%): 2% and 3%
  Population Mitotic Cells (%): 38% and 44%
  Population Normal (%): 100%
  Population Pyknosed Nuclei (%): 47% and 23%
  Population Tubulin-Different-Phenotype (%): 16% and 15%
  Total Cell Count: 109 and 151
[4]
  Population Apoptotic (%): 44% and 45%
  Population Fragmented Nuclei (%): 7% and 13%
  Population Healthy Nuclei (%): 74% and 61%
  Population Hoechst High Intensity Objects (%): 0%
  Population Membrane Permeable-Phenotype (%): 3% and 7%
  Population Mitochondria Different-Phenotype (%): 1% and 3%
  Population Mitotic Cells (%): 56% and 54%
  Population Normal (%): 99% and 100%
  Population Pyknosed Nuclei (%): 17% and 24%
  Population Tubulin-Different-Phenotype (%): 16% and 23%
  Total Cell Count: 144 and 197
[5]
  Population Apoptotic (%): 74% and 80%
  Population Fragmented Nuclei (%): 16% and 17%
  Population Healthy Nuclei (%): 53% and 61%
  Population Hoechst High Intensity Objects (%): 0%
  Population Membrane Permeable-Phenotype (%): 11% and 5%
  Population Mitochondria Different-Phenotype (%): 0%
  Population Mitotic Cells (%): 25% and 19%
  Population Normal (%): 100%
  Population Pyknosed Nuclei (%): 29% and 21%
  Population Tubulin-Different-Phenotype (%): 11% and 12%
  Total Cell Count: 118 and 167
[6]
  Population Apoptotic (%): 73% and 77%
  Population Fragmented Nuclei (%): 14% and 16%
  Population Healthy Nuclei (%): 73% and 71%
  Population Hoechst High Intensity Objects (%): 0%
  Population Membrane Permeable-Phenotype (%): 6% and 4%
  Population Mitochondria Different-Phenotype (%): 0% and 2%
  Population Mitotic Cells (%): 26% and 22%
  Population Normal (%): 100%
  Population Pyknosed Nuclei (%): 11% and 12%
  Population Tubulin-Different-Phenotype (%): 16% and 12%
  Total Cell Count: 162 and 183

## CCN1CCN(Cc2ccc(C(=O)Nc3ccc(C)c(Oc4ccc5c(c4)CC(=O)N5)c3)cc2C(F)(F)F)CC1.Cl.Cl
[1]
  Population Apoptotic (%): 32% and 37%
  Population Fragmented Nuclei (%): 14% and 13%
  Population Healthy Nuclei (%): 59% and 62%
  Population Hoechst High Intensity Objects (%): 0%
  Population Membrane Permeable-Phenotype (%): 2% and 6%
  Population Mitochondria Different-Phenotype (%): 2% and 1%
  Population Mitotic Cells (%): 67% and 62%
  Population Normal (%): 100% and 99%
  Population Pyknosed Nuclei (%): 25% and 23%
  Population Tubulin-Different-Phenotype (%): 27%
  Total Cell Count: 230 and 264
[2]
  Population Apoptotic (%): 47% and 35%
  Population Fragmented Nuclei (%): 22% and 13%
  Population Healthy Nuclei (%): 58% and 61%
  Population Hoechst High Intensity Objects (%): 0%
  Population Membrane Permeable-Phenotype (%): 8%
  Population Mitochondria Different-Phenotype (%): 11% and 14%
  Population Mitotic Cells (%): 52% and 64%
  Population Normal (%): 99% and 100%
  Population Pyknosed Nuclei (%): 18% and 25%
  Population Tubulin-Different-Phenotype (%): 78% and 73%
  Total Cell Count: 298 and 282
[3]
  Population Apoptotic (%): 47% and 46%
  Population Fragmented Nuclei (%): 21% and 16%
  Population Healthy Nuclei (%): 61% and 59%
  Population Hoechst High Intensity Objects (%): 0%
  Population Membrane Permeable-Phenotype (%): 3% and 1%
  Population Mitochondria Different-Phenotype (%): 2% and 4%
  Population Mitotic Cells (%): 52% and 53%
  Population Normal (%): 99% and 100%
  Population Pyknosed Nuclei (%): 17% and 23%
  Population Tubulin-Different-Phenotype (%): 28% and 20%
  Total Cell Count: 278 and 269
[4]
  Population Apoptotic (%): 59% and 68%
  Population Fragmented Nuclei (%): 15% and 7%
  Population Healthy Nuclei (%): 57% and 51%
  Population Hoechst High Intensity Objects (%): 0% and 1%
  Population Membrane Permeable-Phenotype (%): 8% and 5%
  Population Mitochondria Different-Phenotype (%): 27% and 45%
  Population Mitotic Cells (%): 40% and 31%
  Population Normal (%): 99% and 98%
  Population Pyknosed Nuclei (%): 26% and 40%
  Population Tubulin-Different-Phenotype (%): 89% and 78%
  Total Cell Count: 258 and 216
[5]
  Population Apoptotic (%): 88% and 73%
  Population Fragmented Nuclei (%): 23% and 20%
  Population Healthy Nuclei (%): 67% and 61%
  Population Hoechst High Intensity Objects (%): 0%
  Population Membrane Permeable-Phenotype (%): 4% and 6%
  Population Mitochondria Different-Phenotype (%): 4% and 5%
  Population Mitotic Cells (%): 12% and 26%
  Population Normal (%): 100% and 99%
  Population Pyknosed Nuclei (%): 8% and 18%
  Population Tubulin-Different-Phenotype (%): 28% and 27%
  Total Cell Count: 282 and 246
[6]
  Population Apoptotic (%): 89% and 92%
  Population Fragmented Nuclei (%): 9% and 18%
  Population Healthy Nuclei (%): 44% and 41%
  Population Hoechst High Intensity Objects (%): 1% and 2%
  Population Membrane Permeable-Phenotype (%): 13% and 12%
  Population Mitochondria Different-Phenotype (%): 48% and 61%
  Population Mitotic Cells (%): 10% and 7%
  Population Normal (%): 98% and 97%
  Population Pyknosed Nuclei (%): 46% and 39%
  Population Tubulin-Different-Phenotype (%): 78% and 93%
  Total Cell Count: 190 and 197

## CCCNc1ccc2ncc(-c3ccncc3)n2n1
[1]
  Population Apoptotic (%): 30% and 34%
  Population Fragmented Nuclei (%): 4% and 14%
  Population Healthy Nuclei (%): 65% and 63%
  Population Hoechst High Intensity Objects (%): 0%
  Population Membrane Permeable-Phenotype (%): 14% and 6%
  Population Mitochondria Different-Phenotype (%): 0%
  Population Mitotic Cells (%): 69% and 65%
  Population Normal (%): 100%
  Population Pyknosed Nuclei (%): 29% and 21%
  Population Tubulin-Different-Phenotype (%): 18% and 9%
  Total Cell Count: 144 and 202
[2]
  Population Apoptotic (%): 51% and 53%
  Population Fragmented Nuclei (%): 12% and 10%
  Population Healthy Nuclei (%): 70% and 75%
  Population Hoechst High Intensity Objects (%): 0%
  Population Membrane Permeable-Phenotype (%): 4% and 3%
  Population Mitochondria Different-Phenotype (%): 5% and 1%
  Population Mitotic Cells (%): 48% and 46%
  Population Normal (%): 100%
  Population Pyknosed Nuclei (%): 17% and 13%
  Population Tubulin-Different-Phenotype (%): 27% and 17%
  Total Cell Count: 157 and 204
[3]
  Population Apoptotic (%): 38% and 42%
  Population Fragmented Nuclei (%): 9% and 14%
  Population Healthy Nuclei (%): 61% and 63%
  Population Hoechst High Intensity Objects (%): 0%
  Population Membrane Permeable-Phenotype (%): 9% and 8%
  Population Mitochondria Different-Phenotype (%): 2% and 1%
  Population Mitotic Cells (%): 61% and 57%
  Population Normal (%): 100%
  Population Pyknosed Nuclei (%): 29% and 21%
  Population Tubulin-Different-Phenotype (%): 25% and 13%
  Total Cell Count: 143 and 193
[4]
  Population Apoptotic (%): 75% and 65%
  Population Fragmented Nuclei (%): 18% and 15%
  Population Healthy Nuclei (%): 65% and 68%
  Population Hoechst High Intensity Objects (%): 0%
  Population Membrane Permeable-Phenotype (%): 5% and 3%
  Population Mitochondria Different-Phenotype (%): 8% and 7%
  Population Mitotic Cells (%): 25% and 34%
  Population Normal (%): 99% and 100%
  Population Pyknosed Nuclei (%): 16%
  Population Tubulin-Different-Phenotype (%): 33% and 30%
  Total Cell Count: 151 and 200
[5]
  Population Apoptotic (%): 55% and 59%
  Population Fragmented Nuclei (%): 14% and 20%
  Population Healthy Nuclei (%): 57% and 59%
  Population Hoechst High Intensity Objects (%): 0%
  Population Membrane Permeable-Phenotype (%): 15% and 8%
  Population Mitochondria Different-Phenotype (%): 1% and 0%
  Population Mitotic Cells (%): 44% and 40%
  Population Normal (%): 100% and 99%
  Population Pyknosed Nuclei (%): 28% and 19%
  Total Cell Count: 150 and 228
[6]
  Population Apoptotic (%): 61% and 80%
  Population Fragmented Nuclei (%): 14% and 13%
  Population Healthy Nuclei (%): 60% and 61%
  Population Hoechst High Intensity Objects (%): 0%
  Population Membrane Permeable-Phenotype (%): 11% and 4%
  Population Mitochondria Different-Phenotype (%): 6% and 5%
  Population Mitotic Cells (%): 38% and 20%
  Population Normal (%): 99%
  Population Pyknosed Nuclei (%): 24% and 25%
  Population Tubulin-Different-Phenotype (%): 45% and 33%
  Total Cell Count: 149 and 198
